Where “and” joins values, the source holds several entries; their conditions need not be identical. Identical values can stand only once.
System: Plasmodium yoelii
Assay: NOVARTIS: Antimalarial liver stage activity measured as reduction in Plasmodium yoelii schizont area in HepG2-A16-CD81 cells by immuno-fluorescence, and median schizont size at 10uM compound concentration
Assay type: functional, organism-based
Method in brief: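 Host and parasite nuclei stained with Hoechst 33342, parasites with αPyHSP70 antibody; 25 images per well by high-content imaging; median parasite (schizont) area measured by automated image analysis, ~50 schizonts per experiment, two or more independent experiments.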

[1] = Plasmodium yoelii, HepG2-A16-CD81

| Structure (SMILES) | Schizont size | IC50 [1] [nM] | IC50 (hepg2-a16-cd81) |
| --- | --- | --- | --- |
| Brc1ccc(Nc2nc(NCc3ccco3)c3ccccc3n2)cc1 | 35.17 um | 163 |  |
| COc1ccc2[nH]c3ccccc3c(=O)c2c1 | 30.27 um | 135 |  |
| CCC1CN2CCc3cc(OC)c(OC)cc3C2CC1CC1NCCc2cc(OC)c(OC)cc21.Cl (centres undefined) | 13.78 um | 80.2 |  |
| OC1=C2C(=Nc3ccccc3SC2c2ccccc2)c2ccccc21 (centres undefined) | 28.39 um | 93.7 |  |
| Cc1nc2ccccc2c(O)c1CC=C(Cl)Cl | 43.21 um | 130 |  |
| CC(C)(C)C1CCc2[nH]c3ccccc3c(=O)c2C1 (centres undefined) | 22.13 um | 98.3 |  |
| Cc1ccc2[nH]c(C)c(Br)c(=O)c2c1 | 29.96 um | 252 |  |
| CCOC(=O)C1=C(C)NC2=C(C(=O)C(C(=O)OCC)C(c3cccc(OC)c3)C2)C1c1cc(OC)c(OC)c(OC)c1 (centres undefined) | 109.59 um | 232 |  |
| Oc1cccc2ccc(Nc3ccccn3)nc12 | 30.16 um | 142 |  |
| CC(Oc1ccc(Cl)cc1Cl)c1nc(-c2ccc(NC(=O)c3ccco3)cc2)no1 (centres undefined) | 28.18 um | 154 |  |
| COc1ccc2nc(C)cc(Nc3ccc(Oc4ccc5ccccc5c4Cl)c(Cl)c3)c2c1 | 31 um | 114 |  |
| CC1(C)N=C(N)N=C(N)N1c1ccccc1.Cl | 37.05 um | 100 |  |
| Cc1nc2ccc(Br)cc2c(O)c1CC(C)C | 30.79 um | 244 |  |
| O=C(Cc1ccccc1)NC(c1ccc(Cl)cc1)c1ccc2cccnc2c1O (centres undefined) | 17.33 um | 190 |  |
| Cc1ccc(C2Sc3ccccc3NC3=C2C(=O)c2ccccc23)cc1 (centres undefined) | 27.03 um | 278 |  |
| c1ccc(-c2csc(Nc3nc4cc5c(cc4s3)OCO5)n2)nc1 | 34.44 um | 78.9 |  |
| CCCCSc1oc(C)nc1[P+](c1ccccc1)(c1ccccc1)c1ccccc1 | 22.13 um | 82.1 |  |
| CCOc1ccc(Nc2nc(NCc3ccco3)c3ccccc3n2)cc1 | 75.78 um | 105 |  |
| CCCCCCCn1c2c(c(=N)c3ccccc31)CCC2.I | 23.59 um | 76.5 |  |
| CC(C)NC(=O)c1cc(NC(=O)c2cccs2)ccc1N1CCc2ccccc2C1 | 26.93 um | 74.8 |  |
| CCOC(=O)c1cnc2ccc(OC)cc2c1NCc1cccs1 | 31.63 um | 193 |  |

| Structure (SMILES) | Schizont size | IC50 [1] [nM] | IC50 (hepg2-a16-cd81) |
| --- | --- | --- | --- |
| Clc1ccccc1-c1nc([P+](c2ccccc2)(c2ccccc2)c2ccccc2)c(N2CCOCC2)o1 | 20.56 um | 95.6 |  |
| CC(=O)N(C)C1=C(N2CCOCC2)C(=O)c2ccccc2C1=O | 38.72 um | 229 |  |
| Cn1ncnc2c(=O)n(C)c(=O)nc1-2 | 12.53 um | 103 |  |
| C[C@@H]1CCC[C@@H](C[C@H]2Cc3cc(O)cc(O)c3C(=O)O2)O1 | 41.96 um | 112 |  |
| Cc1cccc(NC(=S)NC2CC3CCCC(C2)N3CCc2ccccc2)c1 (centres undefined) | 67.74 um | 277 |  |
| CN(C)c1oc(-c2ccc(Cl)cc2Cl)nc1[P+](c1ccccc1)(c1ccccc1)c1ccccc1.[I-] | 19.41 um | 129 |  |
| CCN(CC)CCCN(Cc1cc2cc(OC)c(OC)cc2[nH]c1=O)C(=S)Nc1cccc(Cl)c1 | 60.54 um | 162 |  |
| Cc1cc(C)nc(NC(=N)Nc2cccc(O)c2)n1 | 88.2 um | 152 |  |
| COc1ccc2sc(Nc3nc(-c4ccccn4)cs3)nc2c1 | 28.91 um | 159 |  |
| CC(Oc1ccc(Cl)cc1Cl)c1nc(-c2ccc(NC(=O)c3cccs3)cc2)no1 (centres undefined) | 21.92 um | 114 |  |
| Cc1oc2c(c1C(=O)NCC1CCCO1)C(=O)c1ccccc1C2=O (centres undefined) | 21.4 um | 189 |  |
| Cl.OCCNc1nc(Nc2ccc(F)cc2)nc2ccccc12 | 91.12 um | 136 |  |
| Cc1ccc(-c2cc3nc4c(c(O)n3n2)CCCC4)cc1 | 26.41 um | 75.3 |  |
| Cc1nc([P+](c2ccccc2)(c2ccccc2)c2ccccc2)c(N2CCCCC2)o1 | 25.57 um | 82.4 |  |
| Cc1nc2cc(-c3ccc(I)cc3)nn2c(O)c1C | 35.28 um | 118 |  |
| CC1(C)N=C(N)N=C(N)N1c1ccc(Oc2ccc(Cl)cc2)c(Cl)c1.Cl | 27.76 um | 73 |  |
| CCNC(=O)C1CCN(c2cccc3c2C(=O)N(C2CCCCCCC2)C3=O)CC1 | 30.48 um | 269 |  |
| Cc1cc(NC(c2cccc(Br)c2)c2ccc3cccnc3c2O)no1 (centres undefined) | 16.28 um | 147 |  |
| COc1ccc(-c2n(C)c3ccccc3[n+]2CC(=O)OC2CC(C)CCC2C(C)C)cc1.[Cl-] (centres undefined) | 14.3 um | 156 |  |
| Cc1oc2c(c1C(=O)NCCCn1ccnc1)C(=O)c1ccccc1C2=O | 12.53 um | 119 |  |
| Cc1[nH]c2ccccc2c(=O)c1Br | 29.43 um | 214 |  |

| Structure (SMILES) | Schizont size | IC50 [1] [nM] | IC50 (hepg2-a16-cd81) |
| --- | --- | --- | --- |
| Cc1ccc(Nc2nc(NCc3ccccc3)c3ccccc3n2)cc1 | 31.73 um | 278 |  |
| CCOC(=O)c1cnc2ccc(OC)cc2c1O | 30.16 um and 29.96 um |  | 135 nM and 293 nM |
| Cc1ccc2cc(C)c(Nc3ccc(Cl)cc3)nc2c1 | 42.06 um | 148 |  |
| Cl.Fc1ccc(Nc2nc(NCc3ccco3)c3ccccc3n2)cc1 | 45.3 um | 74.9 |  |
| CC[n+]1c(C=C2C=C(C)OC(C)=C2)sc2ccccc21.[Cl-] | 25.36 um | 245 |  |
| O=c1c2ccccc2[nH]c2ccc(I)cc12 | 24.95 um | 105 |  |
| CCOC(=O)C1=C(C)NC2=C(C(=O)C(C(=O)OCC)C(c3ccc(OC)cc3)C2)C1c1ccc(OC)c(OC)c1 (centres undefined) | 86.53 um | 240 |  |
| CCCCN(CC)CCNC(=O)C1c2ccccc2C(=O)N(Cc2ccc(F)cc2)C1c1ccc(OC)cc1 (centres undefined) | 63.36 um | 89.1 |  |
| O=C(Nc1ccc(-c2ccc(Cl)cc2)cc1)c1cccs1 | 31.73 um | 151 |  |
| Cc1cccc2c1[nH]c1nc(SCC(C)C)nnc12 | 36.43 um | 152 |  |
| CCOC(=O)c1ccc(NCc2c(C)[nH]c3ccccc3c2=O)cc1 | 18.27 um | 137 |  |
| O=C(NC1CC1)c1ccc(CSCc2ccccc2Cl)o1 | 26.09 um | 140 |  |
| O=c1c2ccccc2[nH]c2ccc(F)cc12 | 29.64 um | 223 |  |
| O=C1c2ccccc2C2=Nc3ccccc3SC(c3cccc(F)c3)C12 (centres undefined) | 30.06 um | 162 |  |
| Br.Cc1ccnc(Nc2nc(-c3ccccn3)cs2)c1 | 19.21 um | 95.6 |  |
| OC1=C2C(=Nc3ccccc3SC2c2cccs2)c2ccccc21 (centres undefined) | 25.89 um | 90.4 |  |
| COc1ccc2nc(C)cc(Nc3ccc(Oc4ccc(Cl)c5ccccc45)c(Cl)c3)c2c1 | 22.65 um | 267 |  |
| O=C(Nc1c2ccccc2nc2ccccc12)c1cc(Cl)ccc1O | 43.52 um | 181 |  |
| c1ccc(CNc2nc(Nc3ccccc3)nc3ccccc23)cc1 | 29.85 um | 153 |  |
| CCCCCCOc1ccc(NC(=O)c2cccs2)cc1 | 27.87 um | 139 |  |
| COc1ccccc1Nc1nc(NCc2ccccc2)c2ccccc2n1.Cl | 40.29 um | 91.3 |  |

| Structure (SMILES) | Schizont size | IC50 [1] [nM] | IC50 (hepg2-a16-cd81) |
| --- | --- | --- | --- |
| CCCCNC(=O)C1CCC(CN(Cc2c(Cl)cccc2Cl)S(=O)(=O)c2ccc(Br)cc2)CC1 (centres undefined) | 29.64 um | 124 |  |
| O=C1C(Nc2ccc(O)cc2)=CC(=NS(=O)(=O)c2cccs2)c2ccccc21 | 12.53 um | 85.6 |  |
| [Br-].c1ccc(-c2nn(-c3ccccc3)[n+](-c3ccccc3)n2)cc1 | 26.51 um | 107 |  |
| CCCc1c(C)nc2ccccc2c1O | 34.55 um | 279 |  |
| C=CCc1c(C)nc2ccc(Br)cc2c1O | 32.46 um | 181 |  |
| O=c1c2c([nH]c3ccccc13)CCCCCCCCCC2 | 25.15 um | 99 |  |
| CCC(C)(C)c1ccc(OCCOCC[n+]2ccccc2)c(C(C)(C)CC)c1.[Cl-] | 13.88 um | 96.2 |  |
| CCCC(=O)NC(c1ccc(Cl)cc1)c1ccc2cccnc2c1O (centres undefined) | 14.09 um | 190 |  |
| N=c1c2c(n(Cc3ccc(Cl)cc3)c3c1CCC3)CCC2 | 32.57 um | 91.1 |  |
| Cc1ccc(-c2cn3c([n+]2-c2ccc(C)cc2)CCCCC3)cc1 | 27.24 um | 146 |  |
| CCCCCCCc1cc(O)c2c3c(c(=O)oc2c1)CCC(C)C3 (centres undefined) | 31.52 um | 247 |  |
| Oc1c(CN2CCN(Cc3ccc4cccnc4c3O)CC2)ccc2cccnc12 | 21.19 um | 96.6 |  |
| COc1ccc(C2N(Cc3ccccc3)c3ccccc3N2Cc2ccccc2)cc1 | 30.79 um | 121 |  |
| OC1=C2C(=Nc3ccccc3SC2c2ccco2)c2ccccc21 (centres undefined) | 31.63 um | 113 |  |
| O=C1c2ccccc2C2=Nc3ccccc3SC(c3ccccc3F)C12 (centres undefined) | 28.6 um | 239 |  |
| CN(C)c1ccc(-c2n(C)c3ccccc3[n+]2C)cc1.[Cl-] | 46.86 um | 175 |  |
| CC[n+]1c(C=C2C=CN(C)C=C2)ccc2cc(C)ccc21.[I-] | 25.57 um | 170 |  |
| CCCCc1c(CCC)c(=N)c2ccccc2n1C.I | 58.14 um | 244 |  |
| Cc1nc2c(C)cccc2c(O)c1CC=C(Cl)Cl | 31.21 um | 169 |  |
